Data from ChEMBL document CHEMBL1914331, “N-O chemistry for antibiotics: discovery of N-alkyl-N-(pyridin-2-yl)hydroxylamine scaffolds as selective antibacterial agents using nitroso Diels-Alder and ene chemistry” (J Med Chem, 2011).
Values after ≈ are worked out from the molar mass of the structure shown.

Key:
[1] = tested on: PC-3; assay: Cytotoxicity against human PC3 cells; format: cell-based
[2] = tested on: HeLa; assay: Cytotoxicity against human HeLa cells; format: cell-based
[3] = tested on: Micrococcus luteus; assay: Antimicrobial activity against Micrococcus luteus ATCC 10240 after 24 hrs by Kirby-Bauer agar diffusion assay; format: functional
Outline: (§1)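 Modified Kirby-Bauer well diffusion. Overnight LB cultures (18–24 h) were standardized in 0.9% saline to 0.5 McFarland and mixed into melted MHII agar at 47–50 °C, giving ~5×10³ CFU/mL. 9 mm wells received 50 µL of 2.0 mM compound in 10:1 MeOH:DMSO. Plates were incubated 24 h at 37 °C, then growth-inhibition zone diameter was measured (mm) by caliper.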

[4] = tested on: Staphylococcus aureus; assay: Antimicrobial activity against Staphylococcus aureus SG511 after 24 hrs by Kirby-Bauer agar diffusion assay; format: functional; outline: as §1
[5] = tested on: Staphylococcus aureus; assay: Antimicrobial activity against methicillin-resistant Staphylococcus aureus 134/94 after 24 hrs by Kirby-Bauer agar diffusion assay; format: functional
Outline: (§2)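 Overnight LB cultures (18–24 h) adjusted to a 0.5 McFarland standard (1.5×10^6 CFU/mL in 0.9% saline), then 0.1 mL mixed into 34 mL molten MHII agar at 47–50 °C (~5×10^3 CFU/mL). 50 µL of 2.0 mM compound in 10:1 MeOH:DMSO placed in 9 mm wells. Incubated at 37 °C for 24 h; inhibition zone diameter (mm) measured by caliper.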

[6] = tested on: Enterococcus faecalis; assay: Antimicrobial activity against Enterococcus faecalis ATCC 49532 after 24 hrs by Kirby-Bauer agar diffusion assay; format: functional; outline: as §1
[7] = tested on: Enterococcus faecalis; assay: Antimicrobial activity against vancomycin-resistant Enterococcus faecalis 1528 after 24 hrs by Kirby-Bauer agar diffusion assay; format: functional; outline: as §2
[8] = tested on: Bacillus subtilis; assay: Antimicrobial activity against Bacillus subtilis ATCC 6633 after 24 hrs by Kirby-Bauer agar diffusion assay; format: functional; outline: as §1
[9] = tested on: Mycolicibacterium vaccae; assay: Antimicrobial activity against Mycobacterium vaccae IMET 10670 after 24 hrs by Kirby-Bauer agar diffusion assay; format: functional; outline: as §1
[10] = tested on: Escherichia coli; assay: Antimicrobial activity against Escherichia coli DC0 after 24 hrs by Kirby-Bauer agar diffusion assay; format: functional; outline: as §1
[11] = tested on: Escherichia coli; assay: Antimicrobial activity against Escherichia coli DC2 after 24 hrs by Kirby-Bauer agar diffusion assay; format: functional; outline: as §1
[12] = tested on: Pseudomonas aeruginosa; assay: Antimicrobial activity against Pseudomonas aeruginosa 799/WT after 24 hrs by Kirby-Bauer agar diffusion assay; format: functional; outline: as §1
[13] = tested on: Pseudomonas aeruginosa; assay: Antimicrobial activity against Pseudomonas aeruginosa 799/61 after 24 hrs by Kirby-Bauer agar diffusion assay; format: functional; outline: as §1
[14] = tested on: Sporobolomyces salmonicolor; assay: Antimicrobial activity against Sporidiobolus salmonicolor 549 after 24 hrs by Kirby-Bauer agar diffusion assay; format: functional; outline: as §1
[15] = tested on: Micrococcus luteus; assay: Antimicrobial activity against Micrococcus luteus ATCC 10240 assessed after 18 hrs by broth microdilution method; format: functional; details: ATCC 10240, 18 h
Outline: (§3)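 CLSI broth microdilution in cation-adjusted MHII broth. 20 mM DMSO stocks were diluted to 512 µM, then serially 2-fold, giving final 128–0.0625 µM with 5×10⁵ CFU/mL inoculum. Incubated 18 h at 37 °C. MIC90 was the lowest concentration giving 90% inhibition by visual turbidity versus DMSO wells. Run in triplicate.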

[16] = tested on: Staphylococcus aureus; assay: Antimicrobial activity against Staphylococcus aureus SG511 assessed after 18 hrs by broth microdilution method; format: functional; details: SG511, 18 h; outline: as §3
[17] = tested on: Enterococcus faecalis; assay: Antimicrobial activity against Enterococcus faecalis ATCC 49532 assessed after 18 hrs by broth microdilution method; format: functional; details: ATCC 49532, 18 h; outline: as §3
[18] = tested on: MCF7; assay: Cytotoxicity against human MCF7 cells; format: cell-based

Row | Structure (SMILES) | MIC90 [15] [µM] | MIC90 [16] [µM] | MIC90 [17] [µM] | Activity [1] | Activity [2] | diameter of the inhibition zone (DIZ) [3] [mm] | diameter of the inhibition zone (DIZ) [4] [mm] | diameter of the inhibition zone (DIZ) [5] [mm] | diameter of the inhibition zone (DIZ) [6] [mm] | diameter of the inhibition zone (DIZ) [7] [mm] | diameter of the inhibition zone (DIZ) [8] | diameter of the inhibition zone (DIZ) [9] [mm] | diameter of the inhibition zone (DIZ) [10] | diameter of the inhibition zone (DIZ) [11] | diameter of the inhibition zone (DIZ) [12] | diameter of the inhibition zone (DIZ) [13] | diameter of the inhibition zone (DIZ) [14] | Activity [18]
1 | CO[C@@H]1C=C[C@@H](N(O)c2ccc(Br)cn2)CC1 (racemic) | 4 (≈ 1.2 µg/mL) | > 128 | > 128 | Non-toxic | Non-toxic | 34 | 12 | 11 | 16 | 16 | <=10 mm | 11 | <=10 mm | <=10 mm | <=10 mm | <=10 mm | <=10 mm | Non-toxic
2 | C=C(C)C(C)N(O)c1cccc(C)n1 (racemic) | 4 (≈ 0.769 µg/mL) | > 128 | > 128 | Non-toxic | Non-toxic | 48 | 12 | 11 | 15 | 16 | <=10 mm | 16 | <=10 mm | <=10 mm | <=10 mm | <=10 mm | <=10 mm | Non-toxic
3 | CN(O)c1ccccn1 | ≥ 128 | > 128 | > 128 | Non-toxic | Non-toxic | 18 | 0 | – | 0 | – | – | – | – | – | – | – | – | Non-toxic
4 | CCCN(O)c1ccccn1 | > 128 | > 128 | > 128 | Non-toxic | Non-toxic | 13 | 0 | – | 0 | – | – | – | – | – | – | – | – | Non-toxic
5 | ON(Cc1ccccc1)Cc1ccccn1 | > 128 | > 128 | > 128 | Non-toxic | Non-toxic | 0 | 0 | – | 0 | – | – | – | – | – | – | – | – | Non-toxic
6 | C=CCN(O)c1ccccn1 | > 128 | > 128 | > 128 | Non-toxic | Non-toxic | 14 | 0 | – | 12 | – | – | – | – | – | – | – | – | Non-toxic
7 | ON(CCc1ccccc1)c1ccccn1 | 128 (≈ 27.4 µg/mL) | > 128 | > 128 | Non-toxic | Non-toxic | 16 | 0 | – | 15 | – | – | – | – | – | – | – | – | Non-toxic
8 | C=C(C)C(CC/C(C)=C/CO)N(O)c1ccccn1 (racemic) | 8 (≈ 2.1 µg/mL) | 64 (≈ 16.8 µg/mL) | > 128 | Non-toxic | Non-toxic | 35 | 19 | 16 | 20 | 16 | 11 mm | 16 | <=10 mm | <=10 mm | <=10 mm | <=10 mm | <=10 mm | Non-toxic
9 | ON(Cc1ccccc1)c1cccnc1 | ≥ 128 | > 128 | > 128 | Non-toxic | Non-toxic | 15 | 16 | – | 0 | – | – | – | – | – | – | – | – | Non-toxic

More lines, in order of falling MIC90 [15], values ahead:

Row | MIC90 [15] [µM] | MIC90 [16] [µM] | MIC90 [17] [µM] | Structure (SMILES) | Activity [1] | Activity [2] | diameter of the inhibition zone (DIZ) [3] [mm] | diameter of the inhibition zone (DIZ) [4] [mm] | diameter of the inhibition zone (DIZ) [5] [mm] | diameter of the inhibition zone (DIZ) [6] [mm] | diameter of the inhibition zone (DIZ) [7] [mm] | diameter of the inhibition zone (DIZ) [8] | diameter of the inhibition zone (DIZ) [9] [mm] | diameter of the inhibition zone (DIZ) [10] | diameter of the inhibition zone (DIZ) [11] | diameter of the inhibition zone (DIZ) [12] | diameter of the inhibition zone (DIZ) [13] | diameter of the inhibition zone (DIZ) [14] | Activity [18]
10 | 128 (≈ 31 µg/mL) | > 128 | > 128 | CC(=O)ON(Cc1ccccc1)c1ccccn1 | Non-toxic | Non-toxic | 20 | 12 | – | 11 | – | – | – | – | – | – | – | – | Non-toxic
11 | 128 (≈ 35.9 µg/mL) | > 128 | > 128 | C=C(C)C(C)N(O)c1ncc(C(F)(F)F)cc1Cl (racemic) | Non-toxic | Non-toxic | 15 | 0 | – | 13 | – | – | – | – | – | – | – | – | Non-toxic
12 | 128 (≈ 34.3 µg/mL) | > 128 | > 128 | ON(Cc1ccc(C(F)(F)F)cc1)c1ccccn1 | Non-toxic | Non-toxic | 16 | 15 | – | 15 | – | – | – | – | – | – | – | – | Non-toxic
13 | 64 (≈ 14.5 µg/mL) | 32 (≈ 7.24 µg/mL) | > 128 | C=C(CN(O)c1ccccn1)c1ccccc1 | Non-toxic | Non-toxic | 20 | 19 | – | 18 | – | – | – | – | – | – | – | – | Non-toxic
14 | 64 (≈ 11.7 µg/mL) | > 128 | > 128 | C=C(C)C(C)N(O)c1cc(C)on1 (racemic) | Non-toxic | Non-toxic | 21 | 0 | – | 13 | – | – | – | – | – | – | – | – | Non-toxic
15 | 32 (≈ 10.9 µg/mL) | > 128 | > 128 | CO[C@H]1C=CCC[C@@H]1N(OC(C)=O)c1ccc(Br)cn1 (racemic) | Non-toxic | Non-toxic | 22 | 0 | – | 0 | – | – | – | – | – | – | – | – | Non-toxic
16 | 16 (≈ 3.08 µg/mL) | > 128 | > 128 | C=C(C)C(C)N(O)c1ncccc1C (racemic) | Non-toxic | Non-toxic | 25 | 10 | – | 19 | – | – | – | – | – | – | – | – | Non-toxic
17 | 16 (≈ 3.75 µg/mL) | 128 (≈ 30 µg/mL) | > 128 | C=C(C)C(CCC(C)=O)N(O)c1ccccn1 (racemic) | Non-toxic | Non-toxic | 30 | 15 | – | 16 | – | – | – | – | – | – | – | – | Non-toxic
18 | 4 (≈ 1.2 µg/mL) | ≥ 128 | > 128 | CO[C@H]1C=CCC[C@@H]1N(O)c1ccc(Br)cn1 (racemic) | Non-toxic | Non-toxic | 34 | 18 | – | 20 | – | – | – | – | – | – | – | – | Non-toxic
